Experiments:
[1] = target: T1, Proto-oncogene tyrosine-protein kinase Src (Homo sapiens, UniProt P12931); test: Inhibition of GST-fussed c-SRC after 30 mins
[2] = target: T1, Proto-oncogene tyrosine-protein kinase Src; test: Inhibition of GST-fussed c-SRC up to 250 uM after 30 mins
Summary of the method: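 Src kinase enzyme inhibition was assessed at concentrations up to 250 μM.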

HT-29 [3] = test: Cytotoxicity against c-SRC expressing human HT-29 cells assessed as inhibition of cell proliferation at 50 uM after 72 hrs relative to control; format: functional; settings: HT-29, 72 h
Summary of the method: (§1)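 Proliferation of SK-Ov-3, MDA-MB-361 and HT-29 cells was measured after 72 h exposure at 50 μM. Growth is expressed as a percentage of the DMSO vehicle control, set at 100%, with no compound. All experiments were run in triplicate.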

HT-29 [4] = test: Cellular uptake in c-SRC expressing human HT-29 cells; format: ADME, cell-based
MDA-MB-361 [5] = test: Cellular uptake in c-SRC expressing human MDA-MB-361 cells; format: ADME, cell-based
SK-OV-3 [6] = test: Cellular uptake in c-SRC expressing human SKOV3 cells; format: ADME, cell-based
SK-OV-3 [7] = test: Cytotoxicity against c-SRC expressing human SKOV3 cells assessed as inhibition of cell proliferation at 50 uM after 72 hrs relative to control; format: functional; settings: SK-OV-3, 72 h; summary of the method: as §1
MDA-MB-361 [8] = test: Cytotoxicity against c-SRC expressing human MDA-MB-361 cells assessed as inhibition of cell proliferation at 50 uM after 72 hrs relative to control; format: functional; settings: MDA-MB-361, 72 h; summary of the method: as §1

T1 sequence (P12931 2-536 limits assumed): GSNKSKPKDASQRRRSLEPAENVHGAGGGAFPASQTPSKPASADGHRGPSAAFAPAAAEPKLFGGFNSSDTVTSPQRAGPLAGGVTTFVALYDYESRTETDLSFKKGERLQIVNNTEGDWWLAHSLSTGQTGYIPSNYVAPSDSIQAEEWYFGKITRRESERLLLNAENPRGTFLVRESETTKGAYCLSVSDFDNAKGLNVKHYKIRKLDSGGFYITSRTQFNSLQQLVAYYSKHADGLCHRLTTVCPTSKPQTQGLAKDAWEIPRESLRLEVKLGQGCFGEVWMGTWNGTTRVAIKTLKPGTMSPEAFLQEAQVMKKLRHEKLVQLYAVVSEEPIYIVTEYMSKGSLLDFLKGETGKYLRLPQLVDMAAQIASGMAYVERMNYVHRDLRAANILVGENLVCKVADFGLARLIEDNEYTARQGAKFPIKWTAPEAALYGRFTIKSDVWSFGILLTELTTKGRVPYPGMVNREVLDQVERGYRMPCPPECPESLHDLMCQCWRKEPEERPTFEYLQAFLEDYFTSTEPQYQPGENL

IC50 [1] [µM] | Compound | further results
> 75 | Nc1ncnc2c1c(-c1ccccc1)nn2Cc1cn(CC(=O)c2ccc(Cl)cc2)nn1 | 
16.4 | Nc1ncnc2c1c(-c1ccccc1)nn2Cc1cn(CC(=O)Nc2ccc(F)cc2)nn1 | 
6.2 | [N-]=[N+]=NCCn1nc(-c2ccccc2)c2c(N)ncnc21 | 
 | Nc1ncnc2c1c(-c1ccccc1)nn2CCn1cc(CCCCl)nn1 | inhibition [2]: < 10%; inhibition at 50 µM (HT-29 [3]): 57%
> 75 | CCCCc1cn(CCn2nc(-c3ccccc3)c3c(N)ncnc32)nn1 | 
> 75 | Nc1ncnc2c1c(-c1ccccc1)nn2Cc1cn(CC(=O)c2ccccc2)nn1 | 
> 75 | CCCCCCCc1cn(CCn2nc(-c3ccccc3)c3c(N)ncnc32)nn1 | 
> 75 | CC(=O)c1ccc(-c2cn(CCn3nc(-c4ccccc4)c4c(N)ncnc43)nn2)cc1 | 
12.7 | CCOC(=O)Cn1cc(Cn2nc(-c3ccccc3)c3c(N)ncnc32)nn1 | 
9.1 | Nc1ncnc2c1c(-c1ccccc1)nn2Cc1cn(CC(=O)CCCO)nn1 | 
5.6 | CCCCCCc1cn(CCn2nc(-c3ccccc3)c3c(N)ncnc32)nn1 | Drug uptake (HT-29 [4]): Active; Drug uptake (MDA-MB-361 [5]): Active; Drug uptake (SK-OV-3 [6]): Active
 | Nc1ncnc2c1c(-c1ccccc1)nn2Cc1cn(CC(=O)CCc2cccc3ccccc23)nn1 | inhibition [2]: < 10%; inhibition at 50 µM (SK-OV-3 [7]): 48%
> 75 | CCCCCCCCCCc1cn(CCn2nc(-c3ccccc3)c3c(N)ncnc32)nn1 | 
> 75 | Nc1ncnc2c1c(-c1ccccc1)nn2Cc1cn(CC(=O)Nc2ccc(Cl)cc2)nn1 | 
23.1 | Nc1ncnc2c1c(-c1ccccc1)nn2Cc1cn(CC(=O)Nc2ccccc2)nn1 | inhibition at 50 µM (MDA-MB-361 [8]): 51%
17.4 | COc1ccc(-c2cn(CCn3nc(-c4ccccc4)c4c(N)ncnc43)nn2)cc1 | inhibition at 50 µM (HT-29 [3]): 73%; inhibition at 50 µM (SK-OV-3 [7]): 58%
29.6 | Nc1ncnc2c1c(-c1ccccc1)nn2CCn1cc(-c2ccc(F)cc2)nn1 | inhibition at 50 µM (MDA-MB-361 [8]): 49%
 | Nc1ncnc2c1c(-c1ccccc1)nn2CCn1cc(Cc2ccccc2)nn1 | inhibition [2]: < 10%
> 75 | Nc1ncnc2c1c(-c1ccccc1)nn2Cc1cn(CC(=O)c2cccs2)nn1 | 
> 75 | Cc1ccc(C(=O)Cn2cc(Cn3nc(-c4ccccc4)c4c(N)ncnc43)nn2)cc1 | 

— ChEMBL document CHEMBL1681674, “Synthesis of 3-phenylpyrazolopyrimidine-1,2,3-triazole conjugates and evaluation of their Src kinase inhibitory and anticancer activities” (Bioorg Med Chem Lett, 2011)
